Screens (PubChem BioAssay)
Only a selection was taken, and hits are over-represented in it overall.
Jurkat NFkB inh: lowers PMA/ionomycin-induced NF-kB signal in Jurkat cells. PMA/ionomycin-induced NF-kB luciferase reporter, luminescence. AID 435003. inhibition, % at 4 µM. 0.53% of 330,000 active; in the data active = inhibition above about 50%
CHOP inhibitor: blocks CHOP induction under ER stress; CHO-K1 CHOP-promoter luciferase, tunicamycin-induced, 15-18 h; inhibition, % at 10 µM; 3.8% of 220,000 active; AID 2732;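 active = compounds that reduced the stress-induced luciferase reporter signal by more than about 70% of percent inhibition, limit read from the data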;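 also: 0% = tunicamycin plus vehicle and 100% = wells without tunicamycin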
UPR CHOP act: activators of apoptotic arm of unfolded protein response (CHOP); AID 449763; CHO-CHOP luciferase reporter, UPR activation, luminescence; percent of tunicamycin response over DMSO baseline; activation, % at 10 µM; 0.34% of 330,000 active;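 active = at 10 µM dose, activation of 40% or more, normalized to positive control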;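 also: 100% = tunicamycin at 10 µg/mL and 0% = DMSO alone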
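System: CHO CHOP reporter cells. Amount: 500 cells per well. Buffer or medium: F12 medium, 10% FBS. Compound dosing: one dose, 10 µM in 0.5% DMSO. Incubation: 6 h compound exposure at 37 °C after overnight seeding. Technique: Steady-Glo luciferase luminescence. Benchmarks: tunicamycin and DMSO controls.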
697 NFkB inh: lowers PMA/ionomycin-induced NF-kB signal in 697 B cells; AID 435022; 697 B-cell NF-kB luciferase reporter, 16 h; inhibition, % at 4 µM; 0.33% of 330,000 active; in the data active = inhibition above about 35%
XBP1 UPR activ: adaptive UPR (XBP1) activation; CHO-XBP1 luciferase reporter, IRE1-XBP1 UPR activation, luminescence; percent of tunicamycin response, DMSO as zero; activation, % at 20 µM; 0.33% of 330,000 active;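 active = versus positive control, 20 µM dose yields 30% or more activation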;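 also: 100% = tunicamycin at 10 µg/mL and 0% = DMSO only wells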
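Assay system: IRE1-XBP1 luciferase reporter CHO line. Input: 1000 cells/well. Buffer or medium: F12 with 10% serum. Doses: 20 µM, 1% DMSO. Times: overnight seeding at 37 °C, 6 h compound treatment at 37 °C. Technique: Steady-Glo luciferase glow luminescence, 10 min after reagent addition.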
Jurkat NFkB conf: inhibitors of the PMA/ionomycin-induced NF-kB reporter in Jurkat cells, retest. AID 435020. 27% of 2,700 active. inhibition, % at 4 µM. shares compounds with Jurkat NFkB inh. Jurkat NF-kB luciferase, 16 h;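 active = inhibition reaching about 45% at 4 µM in either replicate, limit read from the data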;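 also: plate controls were PMA/ionomycin stimulated DMSO wells for no effect and unstimulated DMSO wells for full effect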
An asterisk follows results filed as active; / = no result shown.

SMILES | Jurkat NFkB inh | CHOP inhibitor | UPR CHOP act | 697 NFkB inh | XBP1 UPR activ | Jurkat NFkB conf
Oc1ccc(Nc2nc(-c3ccccc3)nc3ccccc23)cc1 | 0 | / | -1 | 12 | 2 | /
Cc1nn(C)c(C)c1N1C(=O)c2cccc3c(N)ccc(c23)C1=O | / | 1 | / | / | / | /
CC(C)c1ccc(-n2cnn(-c3ncccc3[N+](=O)[O-])c2=O)cc1 | -204 | -6 | 0 | -155 | -2 | -126
COCCC(=O)Nc1ccc2c(c1)CN(C(=O)c1ccc(CSC)o1)CC2 | 7 | / | 0 | 1 | -6 | /
O=C(NNC(=O)c1nn(-c2ccc(F)cc2)ccc1=O)c1ccccc1Cl | 3 | 0 | 1 | 13 | 3 | /
O=C(Nc1ccccc1OC(F)F)c1cccc(S(=O)(=O)N2CCCC2)c1 | -2 | / | -1 | 5 | -1 | /
NCCCNc1nc(N)c([N+](=O)[O-])c(NC2CCCCC2)n1 | 91* | / | 1 | -66 | 9 | 20
CC1CC(C)CN(C(=O)CCNC(=O)c2ccccc2Cl)C1 (centres undefined) | -27 | / | 0 | -4 | -2 | /
O=C(O)CC(Cc1ccc(Cl)cc1)C(=O)Nc1cc(Cl)ccc1Cl (centres undefined) | -5 | / | 1 | 6 | -1 | /
O=C(NC12CC3CC(CC(C3)C1)C2)C1CC(=O)N(c2ccccc2)C1 (centres undefined) | -3 | 26 | 1 | 4 | -4 | /
CCCOc1ccc(/C=N/Nc2cc(N3CCOCC3)ncn2)c(O)c1 | 55* | / | -3 | -71 | 1 | 76*
COc1ccccc1NC(CC(=O)c1ccccc1)C(=O)OCC(=O)c1ccc(F)cc1 (centres undefined) | -173 | -5 | 2 | -168 | 1 | -41
CS(=O)(=O)N1N=C(c2ccc(Br)cc2)CC1c1ccc2c(c1)OCO2 (centres undefined) | -136 | 4 | 2 | -111 | 0 | /
CSc1ccc(/C=N/NC(=O)CN2CCN(Cc3ccc(C)cc3)CC2)cc1 | -20 | 19 | 0 | -7 | 1 | /
Cc1[nH]c2ccccc2c1/C=C/c1nc2ccccc2c(=O)[nH]1 | -168 | 76* | 8 | -134 | 6 | -33
O=[N+]([O-])c1ccc(Sc2ccc(Cl)c(Cl)c2)nc1 | 79* | 41 | -2 | 5 | 2 | 39
CC(=O)c1ccc(NC(=O)c2sc3nc(C)c(C)c(C)c3c2N)cc1 | -139 | / | 1 | -107 | -5 | /
O=C(c1cc(-c2ccc(Cl)cc2)on1)N1CCCCCC1 | -169 | / | 7 | -141 | -3 | -157
COc1ccc(S(=O)(=O)N2CCC(N3CCCCC3)CC2)cc1 | 14 | -5 | -1 | 2 | -3 | /
C=C(C)COc1ccc2c(C)c(C)c(=O)oc2c1OCC(=C)C | 16 | 66 | -2 | 4 | -7 | /
CSCCC(=O)N1CCC(n2nccc2NC(=O)c2ccc3c(c2)OCO3)CC1 | -86 | / | 6 | -97 | -4 | /
COCC(COS(N)(=O)=O)C(C)C (centres undefined) | 13 | / | 2 | 2 | -1 | /
O=C(CCCc1ccccc1)c1ccccc1 | -176 | / | 3 | -96 | -8 | -101
CCOC(=O)c1ccc(NC(=O)CCC2COc3ccccc3O2)cc1 (centres undefined) | 17 | 34 | -2 | 9 | -3 | /
C/C(=N/OC(=O)c1ccc(Cl)cc1Cl)c1oc(C)nc1C | -2 | -5 | 5 | 16 | 6 | /
SMILES | Jurkat NFkB inh | CHOP inhibitor | UPR CHOP act | 697 NFkB inh | XBP1 UPR activ | Jurkat NFkB conf
CCOc1ccc(CO/N=C/c2c(C)[nH]c(=O)[nH]c2=O)cc1 | -4 | 17 | -2 | -7 | -1 | /
O=C(NC(=S)Nc1ccc2c(c1)OCCO2)c1ccccc1 | -210 | -26 | 2 | -235 | -2 | -99
CCCNC(=O)Nc1nc2ccccc2s1 | -109 | -13 | 1 | -120 | -1 | /
CCOC(=O)c1ccccc1NS(=O)(=O)c1ccc(OCC)cc1 | 62* | / | -2 | -88 | 0 | 42
COc1cc(C2CC(=O)c3cnc(N4CCN(Cc5ccccc5)CC4)nc3C2)cc(OC)c1OC (centres undefined) | 59* | / | -2 | -73 | 6 | 16
COc1cc2oc3ccccc3c(=O)c2cc1OC | -22 | / | 5 | 4 | 11 | /
N#CC1=C(N)OC2=C(CCc3ccccc32)C1c1ccccc1 (centres undefined) | 76* | 100* | 5 | -37 | 26 | 8
O=C(Nc1ccc2c(c1)CCC2)c1cccc(OC(F)F)c1 | -193 | / | 6 | -189 | 1 | -108
COc1cc(-c2noc(C)c2-c2ccc(N(C)C)nc2)cc(OC)c1OC | 71* | / | 1 | -97 | 23 | 58*
COc1cccc(CNC(=O)c2ccc(Cl)c(NC3=NC4CS(=O)(=O)CC4S3)c2)c1 (centres undefined) | 12 | / | 2 | -3 | 3 | /
O=C(CSc1ccc2nnc(-c3ccc(F)cc3)n2n1)N1CCCc2ccccc21 | 5 | 40 | -1 | -14 | -4 | /
Fc1ccccc1N=C1NN=C(c2ccccc2)CS1 | -197 | 2 | 2 | -196 | -1 | -112
Cc1ccc(NC(=S)NNC(=S)Nc2ccc(C)cc2C)cc1 | 66* | -52 | 1 | -7 | 9 | -18
O=C1N/C(=N\N=C\c2cccs2)SC1Cc1cccc(Cl)c1Cl (centres undefined) | 39 | 65 | 1 | -64 | 3 | /
CCOc1ccc(N=Nc2ccc(O)c3ncccc23)cc1 | 89* | / | 15 | -117 | 3 | 3
CCCCn1cnc2c(c(-c3ccccc3)c(-c3ccccc3)n2Cc2ccco2)c1=N | 81* | -28 | 4 | -7 | 3 | 4
Cn1cc(/C=C(\NC(=O)c2ccccc2Cl)C(=O)NCCCn2ccnc2)c2ccccc21 | -1 | / | 1 | -17 | -2 | /
COc1ccc(CN(C)C(=O)Cn2cnc3c(NCc4ccccc4)ncnc32)cc1OC | / | / | -1 | -39 | 2 | /
Cc1cc2occ(CC(=O)NC3CCCc4ccccc43)c2cc1C (centres undefined) | 13 | 16 | -2 | 1 | -1 | /
O=C(CCl)N(c1ccccc1)c1ccccc1 | / | -36 | / | / | / | /
Cc1cccc(/C=c2\s/c(=C\C(=O)C(C)(C)C)[nH]c2=O)c1 | 12 | 19 | 3 | -3 | 5 | /
OCCCNc1ncnc2c1cnn2-c1ccc(Cl)cc1 | -153 | / | -1 | -135 | -5 | -102
CCOC(=O)CSC1=C(C#N)C(c2ccc(C)o2)CC(=O)N1 (centres undefined) | 58* | / | -1 | -21 | 11 | 17
CC1CCN(C(=O)Cn2c(=O)n(Cc3ccco3)c(=O)c3sccc32)CC1 | 0 | / | 1 | -4 | -4 | /
COc1cc(CNC(=O)C2CCC(=O)N(C3CCCCCC3)C2)cc(OC)c1 (centres undefined) | 0 | / | 4 | 15 | -2 | /
CCCc1nc(SCC(=O)Nc2nnc(CC)s2)c2c(C)c(C)sc2n1 | 6 | 47 | -1 | 1 | -3 | /
CN(CC(=O)Nc1ccccc1Br)C(=O)c1ccc2c(=O)n3c(nc2c1)CCC3 | 9 | / | 4 | 17 | -2 | /
